# Data reported in ChEMBL document CHEMBL1221207, “Expanding the promiscuity of a natural-product glycosyltransferase by directed evolution” (Nat Chem Biol, 2007).
# Substitutions are numbered along the chain they refer to.
# What was measured:
# [1] = system: T1, Oleandomycin glycosyltransferase (Streptomyces antibioticus), Q53685 [P67T,S132F,A242V]; test: Activity of Streptomyces antibioticus OleD P67T/S132F/A242V mutant assessed as conversion rate of compound to produce glucoside 3 using NDP sugar UDP-6-deoxy-glucose after 3 hrs by HPLC
# T1 sequence (whole entry): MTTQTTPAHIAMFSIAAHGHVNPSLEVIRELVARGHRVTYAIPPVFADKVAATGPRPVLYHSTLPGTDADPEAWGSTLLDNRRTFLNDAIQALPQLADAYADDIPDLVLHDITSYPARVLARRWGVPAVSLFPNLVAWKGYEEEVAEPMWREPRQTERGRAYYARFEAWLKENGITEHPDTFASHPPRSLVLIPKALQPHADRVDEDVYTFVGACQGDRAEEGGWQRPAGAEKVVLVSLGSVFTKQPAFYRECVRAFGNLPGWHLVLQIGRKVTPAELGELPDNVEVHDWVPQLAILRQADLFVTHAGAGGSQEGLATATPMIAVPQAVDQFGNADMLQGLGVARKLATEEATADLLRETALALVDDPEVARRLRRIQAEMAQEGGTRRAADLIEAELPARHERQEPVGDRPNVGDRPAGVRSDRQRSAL
# Procedure, shortened: (§1)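 End-point donor-specificity assay with purified OleD enzyme. Percentage conversion was read after 3 h. Quenched reactions were run by reverse-phase C18 HPLC with a 10–90% CH3CN gradient in 0.1% formic acid/H2O over 20 min at 1 ml min–1, with detection at 254 nm. Products were identified by LC-MS, by comparison to standards where available, and by fluorescence.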
# [2] = system: T1, Oleandomycin glycosyltransferase (Streptomyces antibioticus), Q53685 [P67T,S132F,A242V]; test: Activity of Streptomyces antibioticus OleD P67T/S132F/A242V mutant assessed as conversion rate of compound to produce glucoside 3 using NDP sugar donor-UDP-4,6-dideoxyglucose after 3 hrs by HPLC; procedure, shortened: as §1
# [3] = system: T1, Oleandomycin glycosyltransferase (Streptomyces antibioticus), Q53685 [P67T,S132F,A242V]; test: Activity of Streptomyces antibioticus OleD P67T/S132F/A242V mutant assessed as conversion rate of compound to produce glucoside 3 using NDP sugar donor UDP-3-amino-glucose after 3 hrs by HPLC; procedure, shortened: as §1
# [4] = system: T1, Oleandomycin glycosyltransferase (Streptomyces antibioticus), Q53685 [P67T,S132F,A242V]; test: Activity of Streptomyces antibioticus OleD P67T/S132F/A242V mutant assessed as conversion rate of compound to produce glucoside 3 using NDP sugar donor UDP-3-amino-6-deoxy-glucose after 3 hrs by HPLC; procedure, shortened: as §1
# [5] = system: T2, Oleandomycin glycosyltransferase (Streptomyces antibioticus), Q53685 [P67T]; test: Activity of Streptomyces antibioticus OleD P67T mutant assessed as conversion rate of compound to produce glucoside 3 using NDP sugar donor UDP-glucose after 3 hrs by HPLC; procedure, shortened: as §1
# T2 sequence (whole entry): T1 sequence (whole entry) with F132S, V242A
# [6] = system: T2, Oleandomycin glycosyltransferase (Streptomyces antibioticus), Q53685 [P67T]; test: Activity of Streptomyces antibioticus OleD P67T mutant assessed as conversion rate of compound to produce glucoside 3 using NDP sugar donor UDP-6-deoxy-glucose after 3 hrs by HPLC; procedure, shortened: as §1
# [7] = system: T2, Oleandomycin glycosyltransferase (Streptomyces antibioticus), Q53685 [P67T]; test: Activity of Streptomyces antibioticus OleD P67T mutant assessed as conversion rate of compound to produce glucoside 3 using NDP sugar donor UDP-xylose after 3 hrs by HPLC; procedure, shortened: as §1
# [8] = system: T3, Oleandomycin glycosyltransferase (Streptomyces antibioticus), Q53685 [S132F]; test: Activity of Streptomyces antibioticus OleD S132F mutant assessed as conversion rate of compound to produce glucoside 3 using NDP sugar donor UDP-xylose after 3 hrs by HPLC; procedure, shortened: as §1
# T3 sequence (whole entry): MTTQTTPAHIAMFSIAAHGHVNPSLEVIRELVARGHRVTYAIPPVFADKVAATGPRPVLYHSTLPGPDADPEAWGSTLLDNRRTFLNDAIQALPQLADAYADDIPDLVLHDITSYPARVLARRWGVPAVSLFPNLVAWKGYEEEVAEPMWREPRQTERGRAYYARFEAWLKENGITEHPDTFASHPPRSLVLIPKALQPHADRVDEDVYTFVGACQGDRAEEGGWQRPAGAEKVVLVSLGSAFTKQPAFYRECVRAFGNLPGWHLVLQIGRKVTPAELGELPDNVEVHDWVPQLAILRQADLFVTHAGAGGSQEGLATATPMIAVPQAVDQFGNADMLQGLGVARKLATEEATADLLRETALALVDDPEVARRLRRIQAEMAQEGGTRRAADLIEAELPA
# [9] = system: T4, Oleandomycin glycosyltransferase (Streptomyces antibioticus), Q53685 [A242V]; test: Activity of Streptomyces antibioticus OleD A242V mutant assessed as conversion rate of compound to produce glucoside 3 using NDP sugar donor UDP-glucose after 3 hrs by HPLC; procedure, shortened: as §1
# T4 sequence (whole entry): T1 sequence (whole entry) with T67P, F132S
smiles,measurement,setting,value
Cc1cc(=O)oc2cc(O)ccc12,Activity,[1],85%
same,Activity,[2],45%
same,Activity,[3],4%
same,Activity,[4],4%
same,Activity,[5],51%
same,Activity,[6],11%
same,Activity,[7],2%
same,Activity,[8],1.5%
same,Activity,[9],38%
